Data on five compounds can be found in ChEMBL document CHEMBL3352384, “Synthesis and biological activity of new salicylanilide N,N-disubstituted carbamates and thiocarbamates” (Bioorg Med Chem, 2014).

Converted amounts (≈) assume the structure as drawn. Where only a bound is given, the exact number is not on record here.

Data set [1] has as its system Mycobacterium avium. Nature of the data set: Antimycobacterial activity against Isoniazid, rifampicin, ofloxacin and ethambutol-resistant Mycobacterium avium 330/88 assessed as complete growth inhibition after 21 days. It counts as functional. Particulars: 330/88, 504 h. The method, boiled down:
(§1)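 M. tuberculosis 331/88 (H37Rv) inoculum diluted 10-3, M. avium 330/88 diluted 10-5. MIC is the lowest concentration giving complete growth inhibition. Isoniazid and p-aminosalicylic acid as references. Quadruplicate, repeated twice.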

The subject of data set [2] is Mycobacterium kansasii. Nature of the data set: Antimycobacterial activity against Mycobacterium kansasii 235/80 assessed as complete growth inhibition after 7 days. The class given is functional. Particulars: 235/80, 168 h. The gist of the method:
(§2)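 Dilutions of M. kansasii inoculum were 10-4 for strain 235/80 and 10-5 for clinical isolate 6509/96. MIC was the lowest concentration giving complete growth inhibition, run in quadruplicate and repeated twice.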

The test system of data set [3] is Mycobacterium kansasii. The data set can be described thus: Antimycobacterial activity against Mycobacterium kansasii 235/80 assessed as complete growth inhibition after 14 days. The conditions noted are these: 235/80, 336 h. It counts as functional. The gist of the method: as §2
Data set [4] has as its system Mycobacterium kansasii. The data set can be described thus: Antimycobacterial activity against Mycobacterium kansasii 235/80 assessed as complete growth inhibition after 21 days. The class given is functional. The conditions noted are these: 235/80, 504 h. The gist of the method:
as §2

Data set [5] concerns Mycobacterium kansasii. The data set can be described thus: Antimycobacterial activity against clinical isolate Mycobacterium kansasii 6509/96 assessed as complete growth inhibition after 7 days. It counts as functional. The conditions noted are these: 6509/96, 168 h. The gist of the method: as §2
In data set [6] the test system is Mycobacterium kansasii. Nature of the data set: Antimycobacterial activity against clinical isolate Mycobacterium kansasii 6509/96 assessed as complete growth inhibition after 14 days. Particulars: 6509/96, 336 h. It counts as functional. The method, boiled down: as §2
Data set [7] relates to Mycobacterium kansasii. The data set can be described thus: Antimycobacterial activity against clinical isolate Mycobacterium kansasii 6509/96 assessed as complete growth inhibition after 21 days. Particulars: 6509/96, 504 h. The class given is functional. The method, boiled down:
as §2

Data set [8] in a line: Inhibition of Mycobacterium tuberculosis H37Rv isocitrate lyase assessed as glyoxylate phenyl hydrazone formation at 10 uM.
In data set [9] the test system is Staphylococcus aureus. Nature of the data set: Antimicrobial activity against Staphylococcus aureus CCM 4516/08 after 24 hrs by microdilution method. It counts as functional. Particulars: CCM 4516/08, 24 h. The method, boiled down:
(§3)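 Mueller-Hinton broth microdilution; compounds dissolved in DMSO, final concentrations 500 to 0.49 µM. […] Benzylpenicillin and bacitracin as comparators. Each determination done twice.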

Data set [10] relates to Staphylococcus aureus. Nature of the data set: Antimicrobial activity against Staphylococcus aureus CCM 4516/08 after 48 hrs by microdilution method. It counts as functional. Particulars: CCM 4516/08, 48 h. The gist of the method: as §3
On the technique in general: In broth dilution the organism is exposed to a series of concentrations in liquid medium.

Data set [11] has as its system Staphylococcus aureus. Nature of the data set: Antimicrobial activity against methicillin-resistant Staphylococcus aureus H 5996/08 after 24 hrs by microdilution method. The class given is functional. The conditions noted are these: H 5996/08, 24 h. The gist of the method: as §3
Data set [12] relates to Staphylococcus aureus. The data set can be described thus: Antimicrobial activity against methicillin-resistant Staphylococcus aureus H 5996/08 after 48 hrs by microdilution method. It counts as functional. The conditions noted are these: H 5996/08, 48 h. The method, boiled down:
as §3

Data set [13] concerns Staphylococcus epidermidis. Nature of the data set: Antimicrobial activity against Staphylococcus epidermidis H 6966/08 after 24 hrs by microdilution method. The class given is functional. Particulars: H 6966/08, 24 h. The gist of the method:
(§4)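 Broth microdilution in Mueller-Hinton broth, compounds dissolved in DMSO, final concentrations 500 to 0.49 µM. Benzylpenicillin and bacitracin were run as comparators. MIC was taken as 95% (IC95) or greater growth reduction versus control. Each determination was done twice.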

In data set [14] the test system is Staphylococcus epidermidis. Nature of the data set: Antimicrobial activity against Staphylococcus epidermidis H 6966/08 after 48 hrs by microdilution method. It counts as functional. Particulars: H 6966/08, 48 h. The gist of the method: as §4
Data set [15] has as its system Enterococcus sp. Nature of the data set: Antimicrobial activity against Enterococcus sp. J 14365/08 after 24 hrs by microdilution method. The class given is functional. The conditions noted are these: J 14365/08, 24 h. The method, boiled down:
as §4

The test system of data set [16] is Enterococcus sp. The data set can be described thus: Antimicrobial activity against Enterococcus sp. J 14365/08 after 48 hrs by microdilution method. It counts as functional. The conditions noted are these: J 14365/08, 48 h. The method, boiled down:
as §4

Data set [17] has as its system Trichophyton mentagrophytes. Nature of the data set: Antimicrobial activity against Trichophyton mentagrophytes 445 after 72 hrs by microdilution method. It counts as functional. Particulars: Trichophyton mentagrophytes, 445, 72 h. The method, boiled down: (§5)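 Broth microdilution in RPMI 1640 with glutamine, with fluconazole and amphotericin B as references. For filamentous fungi, MIC is expressed as the IC50, i.e. the concentration giving 50% growth reduction versus control. Each determination was done twice.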

For data set [18], the system named is Trichophyton mentagrophytes. Nature of the data set: Antimicrobial activity against Trichophyton mentagrophytes 445 after 120 hrs by microdilution method. It counts as functional. Particulars: Trichophyton mentagrophytes, 445, 120 h. The gist of the method:
as §5

A further data set deals with HepG2. The data set can be described thus: Cytotoxicity against human HepG2 cells assessed as reduction in cell viability after 24 hrs by MTS assay. Particulars: HepG2, 24 h. It counts as cell-based. The method, boiled down: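 HepG2 hepatocellular carcinoma cells (passage 3–4) were grown in Eagle's MEM with 10% FBS, 1% L-glutamine and non-essential amino acids. Compounds were added from DMSO at eight concentrations in triplicate, with 10% DMSO as the 0% viability control. Viability was read by tetrazolium salt reduction (CellTiter 96 AQueous One). IC50 is the concentration reducing viability to 50% of control.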

Data set [19] can be described thus: Selectivity index, ratio of IC50 for human HepG2 cells to MIC for atypical mycobacteria. The gist of the method:
(§6)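 Selectivity index = HepG2 IC50 / MIC. HepG2 cells (passage 3–4) grown in Eagle's MEM with 10% FBS, L-glutamine and non-essential amino acids. Compounds added from DMSO, eight concentrations in triplicate, tetrazolium-reduction colorimetric read-out. IC50 is the concentration reducing viability to 50% of control; 10% DMSO as 0% viability.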

Data set [20] can be described thus: Selectivity index, ratio of IC50 for human HepG2 cells to MIC for methicillin-resistant Staphylococcus aureus H 5996/08. The method, boiled down: as §6
The nature of data set [21]: Selectivity index, ratio of IC50 for human HepG2 cells to MIC for Trichophyton mentagrophytes 445.
Data set [22] can be described thus: Selectivity index, ratio of IC50 for human HepG2 cells to MIC for Mycobacterium tuberculosis H37Rv. The class given is toxicity, cell-based. The conditions noted are these: read-out: Selectivity Index. The method, boiled down:
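Selectivity index = HepG2 IC50 / MIC. HepG2 cells (passage 3–4) grown in Eagle's MEM with 10% FBS, L-glutamine and non-essential amino acids. Compounds added from DMSO, eight concentrations in triplicate, tetrazolium-reduction colorimetric read-out.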

Data set [23] concerns Mycobacterium tuberculosis. Nature of the data set: Antimycobacterial activity against Mycobacterium tuberculosis H37Rv 331/88 assessed as complete growth inhibition after 14 days. Particulars: H37Rv 331/88, 336 h. The class given is functional. The gist of the method: as §1
Data set [24] relates to Mycobacterium tuberculosis. Nature of the data set: Antimycobacterial activity against Mycobacterium tuberculosis H37Rv 331/88 assessed as complete growth inhibition after 21 days. It counts as functional. Particulars: H37Rv 331/88, 504 h. The gist of the method:
as §1

The test system of data set [25] is Mycobacterium avium. The data set can be described thus: Antimycobacterial activity against Isoniazid, rifampicin, ofloxacin and ethambutol-resistant Mycobacterium avium 330/88 assessed as complete growth inhibition after 14 days. The class given is functional. Particulars: 330/88, 336 h. The method, boiled down: as §1

By MIC is commonly meant the least concentration at which growth counts as inhibited. One may read the inhibition as the relative decrease from the control value, in per cent. One may read the IC50 as the concentration that gives 50% inhibition. On to `CN(C)C(=O)Oc1ccc(Cl)cc1C(=O)Nc1ccc(Cl)cc1`, for which the MIC was 62.5 µM (≈ 22.1 µg/mL) with Mycobacterium avium [1]; 62.5 µM (≈ 22.1 µg/mL) in the data set with Mycobacterium kansasii [2]; 62.5 µM (≈ 22.1 µg/mL) in the data set on Mycobacterium kansasii [3]; 62.5 µM (≈ 22.1 µg/mL) in the data set on Mycobacterium kansasii [4]; 62.5 µM (≈ 22.1 µg/mL) in the data set on Mycobacterium kansasii [5]; 125 µM (≈ 44.2 µg/mL) in the data set with Mycobacterium kansasii [6]. Also, the MIC turned out to be 125 µM (≈ 44.2 µg/mL) in the data set on Mycobacterium kansasii [7]; 62.5 µM (≈ 22.1 µg/mL) in the data set with Staphylococcus aureus [9]; 125 µM (≈ 44.2 µg/mL) in the data set with Staphylococcus aureus [10]; 62.5 µM (≈ 22.1 µg/mL) against Staphylococcus aureus [11]; 125 µM (≈ 44.2 µg/mL) with Staphylococcus aureus [12]; 125 µM (≈ 44.2 µg/mL) in [13]. The MIC in [14] is 125 µM (≈ 44.2 µg/mL); in the data set with Enterococcus sp. [15], 125 µM (≈ 44.2 µg/mL); in the data set on Enterococcus sp. [16], over 125 µM; in [17] it was 31.2 µM (≈ 11 µg/mL); in [18], 31.2 µM (≈ 11 µg/mL); in [23], 16 µM (≈ 5.65 µg/mL). The MIC in data set [24] turned out to be 16 µM (≈ 5.65 µg/mL); with Mycobacterium avium [25], 62.5 µM (≈ 22.1 µg/mL). In data set [8], the inhibition turned out to be 6%. In addition, the half-maximal inhibitory concentration (IC50) with HepG2 amounted to 189 µM. Besides, the “Selectivity Index” value in data set [19] is 1.5; in [20] it was 1.5; in data set [21], 6. Also, the selectivity ratio in data set [22] worked out at 11.8.

With `CC1(C)S[C@@H]2[C@H](NC(=O)Cc3ccccc3)C(=O)N2[C@H]1C(=O)O` [PENICILLIN G], the MIC turned out to be 0.98 µM (≈ 0.328 µg/mL) against Staphylococcus aureus [9]; 0.98 µM (≈ 0.328 µg/mL) against Staphylococcus aureus [10]; 62.5 µM (≈ 20.9 µg/mL) against Staphylococcus aureus [11]; 125 µM (≈ 41.8 µg/mL) with Staphylococcus aureus [12]; 250 µM (≈ 83.6 µg/mL) in data set [13]; 250 µM (≈ 83.6 µg/mL) in data set [14]. The MIC is 7.81 µM (≈ 2.61 µg/mL) against Enterococcus sp. [15] and 15.6 µM (≈ 5.22 µg/mL) against Enterococcus sp. [16]. The IC50 with HepG2 is over 10000 µM. Moreover, the “Selectivity Index” value in data set [20] is over 10.2.

For the compound `OC(Cn1cncn1)(Cn1cncn1)c1ccc(F)cc1F` [FLUCONAZOLE], the minimal inhibitory concentration (MIC) in [17] came to 7.81 µM (≈ 2.39 µg/mL); in data set [18] it was 125 µM (≈ 38.3 µg/mL). For the same compound, the IC50 with HepG2 was over 300 µM. Also, the “Selectivity Index” value in data set [21] is over 2.4.

On to `O=C(Nc1ccc(F)cc1)c1cc(Cl)ccc1O`, for which the MIC stood at 32 µM (≈ 8.5 µg/mL) in the data set on Mycobacterium avium [1]; 8 µM (≈ 2.13 µg/mL) in the data set on Mycobacterium kansasii [2]; 16 µM (≈ 4.25 µg/mL) in the data set on Mycobacterium kansasii [3]; 16 µM (≈ 4.25 µg/mL) with Mycobacterium kansasii [4]; 8 µM (≈ 2.13 µg/mL) with Mycobacterium kansasii [5]; 16 µM (≈ 4.25 µg/mL) in the data set with Mycobacterium kansasii [6]. Moreover, the MIC is 16 µM (≈ 4.25 µg/mL) in the data set on Mycobacterium kansasii [7], 8 µM (≈ 2.13 µg/mL) in [23], 8 µM (≈ 2.13 µg/mL) in [24] and 16 µM (≈ 4.25 µg/mL) in the data set on Mycobacterium avium [25]. The inhibition in data set [8] is 14%. Moreover, the IC50 in the data set on HepG2 stood at 26.1 µM. Also, the entries for the “Selectivity Index” value in [19] and in data set [21] were 0.8 and 3.3, respectively. For the same compound, in data set [22], the selectivity ratio amounted to 3.3.

Take `O=C(Nc1ccccc1)c1ccccc1O` [SALICYLANILIDE]: the MIC in the data set on Mycobacterium avium [1] was found to be 250 µM (≈ 53.3 µg/mL); in the data set on Mycobacterium kansasii [2], 125 µM (≈ 26.7 µg/mL); in the data set on Mycobacterium kansasii [3], 250 µM (≈ 53.3 µg/mL); in the data set with Mycobacterium kansasii [4], 250 µM (≈ 53.3 µg/mL); with Mycobacterium kansasii [5] it was 125 µM (≈ 26.7 µg/mL); in the data set with Mycobacterium kansasii [6] it was 250 µM (≈ 53.3 µg/mL). The MIC with Mycobacterium kansasii [7] was 250 µM (≈ 53.3 µg/mL); in data set [23], 32 µM (≈ 6.82 µg/mL); in data set [24], 125 µM (≈ 26.7 µg/mL); in the data set on Mycobacterium avium [25], 125 µM (≈ 26.7 µg/mL). For the same compound, the inhibition in [8] was 9%. Also, the IC50 in the data set on HepG2 is 89.8 µM. In addition, in data set [19], the “Selectivity Index” value stood at 0.36. In addition, in data set [22], the selectivity ratio worked out at 0.7.
